Assay outcomes: PubChem BioAssay, Broad Institute
This is a sample that favours compounds with a hit; in the whole collection about 5.8% have one here.
IDH1 mut inh: IDH1 R132H (human) inhibition | IDH1 R132H reductase, diaphorase/resazurin fluorescence, 60 min | inhibition, % at 10 µM | 0.18% of 70,000 active | AID 624101; in the data active = inhibition above about 34%; inconclusive = no clear call, values can overlap the other calls; inactive = below about 11%
Target sequence (O75874 whole entry R132H): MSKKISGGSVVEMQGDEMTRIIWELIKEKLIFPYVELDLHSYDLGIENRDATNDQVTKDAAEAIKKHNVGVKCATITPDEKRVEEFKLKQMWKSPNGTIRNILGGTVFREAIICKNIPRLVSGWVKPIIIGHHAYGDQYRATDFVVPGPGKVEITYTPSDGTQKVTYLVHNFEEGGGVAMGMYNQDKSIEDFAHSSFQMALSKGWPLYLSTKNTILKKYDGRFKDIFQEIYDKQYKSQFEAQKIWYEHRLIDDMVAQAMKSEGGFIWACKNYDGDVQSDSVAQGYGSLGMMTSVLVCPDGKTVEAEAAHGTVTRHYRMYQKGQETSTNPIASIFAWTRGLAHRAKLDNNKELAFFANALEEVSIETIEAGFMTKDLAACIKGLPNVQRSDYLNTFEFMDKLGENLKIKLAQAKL
Pf Dd2 growth: P. falciparum Dd2 growth inhibition. SYBR Green, 72 h; hits give low values. activity change, % at 10 µM. 2.3% of 94,000 active; in the data active = activity change below about -80%; inconclusive = no clear call, values can overlap the other calls
GASC1 inh: blocks human GASC-1 (KDM4C) demethylase activity. Q9H3R0. GST-KDM4C 2-372, H3K9me3 peptide, LANCE TR-FRET. inhibition, % at 12.5 µM. 0.15% of 96,000 active. AID 720574;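 active = mean replicate inhibition above about 25%, with at least 55% of replicates also reaching it, limit read from the data, passing the limit was not always enough; inconclusive = only one of those two conditions met; inactive = neither condition met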
Target sequence (Q9H3R0 2-372 limits assumed): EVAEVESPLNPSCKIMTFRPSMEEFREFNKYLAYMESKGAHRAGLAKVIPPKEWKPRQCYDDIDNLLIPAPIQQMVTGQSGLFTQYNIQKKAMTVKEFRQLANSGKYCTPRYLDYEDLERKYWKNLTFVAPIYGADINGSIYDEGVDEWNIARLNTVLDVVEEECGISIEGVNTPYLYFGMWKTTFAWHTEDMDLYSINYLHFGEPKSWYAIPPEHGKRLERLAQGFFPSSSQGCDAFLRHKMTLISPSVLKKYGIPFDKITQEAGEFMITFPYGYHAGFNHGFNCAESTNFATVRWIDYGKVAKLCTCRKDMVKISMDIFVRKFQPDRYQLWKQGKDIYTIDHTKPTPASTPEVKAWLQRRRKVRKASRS
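Material: GST-tagged GASC-1 (JMJD2C) catalytic fragment, aa 2-372. Input: enzyme final amount 10 nM. Medium: HEPES buffer, pH 7.5, plus ascorbate. Reagent: H3K9me3 peptide substrate, Fe(II), 2-oxoglutarate. Doses: single dose. Times: reaction 30 min RT, detection step 1 h RT. Measured by: LANCE TR-FRET. Evaluation: Fall in 671/618 emission ratio as inhibition.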
T cruzi growth-1: blocks T. cruzi growth in NIH3T3 culture; T. cruzi beta-gal in NIH3T3, GalScreen luminescence, 90 h; 5.9% of 77,000 active; inhibition, % at 8.34 µM; AID 624255;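 active = mean inhibition above about 93%, with at least 55% of replicates each passing it, limit read from the data, passing the limit was not always enough; inconclusive = only one of those two conditions holds; inactive = neither condition holds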
T cruzi growth-2: blocks T. cruzi growth in NIH3T3 host cells; shares compounds with T cruzi growth-1; 72% of 5,600 active; T. cruzi beta-gal in NIH3T3, GalScreen luminescence, 90 h; inhibition, % at 8.35 µM;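 active = mean replicate inhibition above about 95% and at least 55% of replicates individually reaching it, limit read from the data; inconclusive = only one of the two criteria is met; inactive = neither criterion is met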
T cruzi growth-3: Trypanosoma cruzi proliferation inhibition | shares compounds with T cruzi growth-1 | T. cruzi beta-gal in NIH3T3, GalScreen luminescence, 90 h | inhibition, % at 2.09 µM | 21% of 5,600 active | AID 651740;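 active = mean inhibition above about 95%, with at least 55% of replicates also reaching it, limit read from the data; inconclusive = meets just one of the two conditions; inactive = meets neither condition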
NIH3T3 tox: kills mouse NIH/3T3 fibroblasts. shares compounds with T cruzi growth-1. NIH/3T3 viability, CellTiter-Glo ATP luminescence, 90 h. cytotoxicity (signal decrease), % at 8.35 µM. 14% of 5,600 active;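 active = mean signal decrease across replicates above about 35% based on untreated-well scatter, with enough replicates individually passing, limit read from the data; inconclusive = no rule stated though some were filed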
NIH3T3 tox 2: cytotoxicity in mouse NIH/3T3 fibroblasts; inhibition, % at 24.9 µM; NIH/3T3 viability, CellTiter-Glo ATP luminescence, 90 h; shares compounds with T cruzi growth-1; 56% of 5,600 active; AID 651744;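 active = mean loss of cell viability signal at or above a set limit, and enough replicates individually reaching it; inconclusive = meets only the mean limit or only the replicate share; inactive = meets neither condition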
A number is an active result; 0 = inactive; ? = inconclusive; - = not tested or not shown; + = active, no number.

SMILES | IDH1 mut inh | Pf Dd2 growth | GASC1 inh | T cruzi growth-1 | T cruzi growth-2 | T cruzi growth-3 | NIH3T3 tox | NIH3T3 tox 2
COc1ccccc1C#Cc1ccc([C@H]2[C@@H](CO)N3CCCCN(C(=O)C4CCCC4)C[C@@H]23)cc1 | - | 0 | - | 117.9 | 101.4 | 105.4 | ? | 70.8
CS(=O)(=O)Nc1ccc2c(c1)[C@@H]1C[C@@H](CC(=O)NCc3ccc(-c4ccccc4)cc3)O[C@H](CO)[C@@H]1O2 | 0 | 0 | 0 | 0 | - | - | - | -
C[C@H](CO)N1C[C@H](C)[C@H](CN(C)S(=O)(=O)c2ccc(Cl)cc2)OCCCC[C@H](C)Oc2ccc(N(C)C)cc2C1=O | 0 | 0 | 0 | 100.2 | 109.7 | 0 | 0 | 0
O=C1CN(S(=O)(=O)c2ccccc2)C[C@H]2[C@@H](c3ccc(Br)cc3)[C@H](CO)N12 | - | 0 | 0 | - | - | - | - | -
O=C(Nc1cccc(F)c1)N1CCCCN2[C@@H](CO)[C@H](c3ccc(-c4ccccc4F)cc3)[C@@H]2C1 | - | 0 | 0 | 109.8 | 99.1 | 0 | 81.8 | 106.6
C[C@@H]1CN([C@@H](C)CO)C(=O)c2cc(-c3ccncc3)cnc2O[C@H]1CN(C)Cc1ccc(Oc2ccccc2)cc1 | 0 | 0 | 0 | 94 | 102 | 0 | 41 | 104
Cc1ccccc1-c1ccc2c(c1)O[C@H](CN(C)C(=O)Nc1ccccc1)[C@H](C)CN([C@H](C)CO)S2(=O)=O | 0 | 0 | 0 | 0 | - | - | - | -
CC(C)CC#Cc1cnc2c(c1)C(=O)N([C@@H](C)CO)C[C@@H](C)[C@@H](CN(C)C(=O)CN1CCOCC1)O2 | 0 | 0 | 0 | 0 | - | - | - | -
C[C@@H]1CN([C@H](C)CO)S(=O)(=O)c2ccc(C#CCC3CCCC3)cc2O[C@@H]1CN(C)C(=O)CC1CC1 | 0 | 0 | 0 | 112.5 | 96.3 | 0 | 0 | 105.2
CC(C)NC(=O)N(C)C[C@H]1OCCCC[C@@H](C)Oc2ccc(NC(=O)c3ccncc3)cc2C(=O)N([C@H](C)CO)C[C@@H]1C | 0 | 0 | 0 | 95.7 | 0 | 0 | 0 | 0
Cc1noc(C)c1NC(=O)Nc1ccc2c(c1)C(=O)N(C)[C@@H]1CC[C@@H](CC(=O)N[C@H]3CCN(Cc4ccccc4)C3)O[C@@H]1CO2 | - | 0 | 0 | 106.9 | 0 | 0 | 0 | 0
O=C(C[C@@H]1CC[C@@H](NC(=O)Nc2ccc3c(c2)OCO3)[C@H](CO)O1)NCc1ccc(F)cc1 | 0 | 0 | 0 | 0 | - | - | - | -
C[C@@H]1CN([C@H](C)CO)C(=O)c2cc(N(C)C)ccc2O[C@@H](C)CCCCO[C@@H]1CN(C)C(=O)C1CCCCC1 | 0 | 0 | 0 | 0 | - | - | - | -
Cc1ccc(-c2ccc([C@H]3[C@H](CO)N4CCCCN(C(=O)Nc5cccc(F)c5)C[C@@H]34)cc2)cc1 | - | 0 | 0 | 106 | 99 | ? | 118 | 105
CCCC#Cc1ccc2c(c1)O[C@H](CN(C)C(=O)CC1CC1)[C@@H](C)CN([C@@H](C)CO)S2(=O)=O | 0 | 0 | 0 | 111 | 104 | 0 | 0 | 48
COc1ccc2c3c([nH]c2c1)[C@H](CO)N(C(=O)c1cccc(F)c1)CC31CN(C(=O)CC2CC2)C1 | - | 0 | 0 | - | - | - | - | -
O=C(O)CCc1ccc(-c2ccc(F)cc2)n1-c1ccc(C(=O)O)cc1 | 0 | - | - | - | - | - | - | -
C[C@H]1CN([C@@H](C)CO)C(=O)Cc2cc(N(C)C)ccc2O[C@@H]1CN(C)Cc1ccc(Cl)c(Cl)c1 | 0 | 0 | 0 | 128 | 116 | 0 | 0 | 101
C[C@H](CO)N1C[C@H](C)[C@H](CN(C)C(=O)Nc2ccc(C(F)(F)F)cc2)OCCCC[C@H](C)Oc2ccc(NC(=O)c3ccccc3)cc2C1=O | - | -82 | 0 | ? | 106 | 109 | 0 | 0
C[C@H](CO)N1C[C@H](C)[C@H](CN(C)Cc2ccc(Cl)c(Cl)c2)Oc2ccc(NC(=O)CCCCCC(=O)Nc3ccccc3N)cc2C1=O | - | 0 | 0 | 97 | 103 | 102 | 0 | 32
CN1[C@@H]2c3ccc(-c4cncnc4)c(=O)n3C[C@@H]2[C@@H](CO)[C@@H]1C(=O)NC1Cc2ccccc2C1 | - | - | 0 | + | 0 | 0 | 0 | 0
CNC[C@H]1[C@@H](c2ccccc2)[C@@H](CO)N1C(=O)Nc1cccc(OC)c1 | - | 0 | 0 | 0 | - | - | - | -
O=C(Nc1ccccc1)N1CCCCN2[C@H](C1)[C@H](c1ccc(-c3ccccc3)cc1)[C@@H]2CO | - | 0 | 0 | 128 | 103 | 0 | 0 | 0
CCC(=O)N(C)C[C@H]1Oc2cc(C#CCC3CCCC3)ccc2S(=O)(=O)N([C@H](C)CO)C[C@H]1C | 0 | 0 | 0 | 115.6 | 97.5 | 0 | 44.1 | 103.1
C[C@H](CO)N1C[C@H](C)[C@@H](CN(C)C(=O)Nc2ccccc2)Oc2ccc(NC(=O)Nc3ccc4c(c3)OCO4)cc2CC1=O | 0 | 0 | 0 | 0 | - | - | - | -
SMILES | IDH1 mut inh | Pf Dd2 growth | GASC1 inh | T cruzi growth-1 | T cruzi growth-2 | T cruzi growth-3 | NIH3T3 tox | NIH3T3 tox 2
Cn1cnc(S(=O)(=O)N2CCCCN3[C@H](CO)[C@@H](c4ccc(-c5ccc(F)cc5)cc4)[C@H]3C2)c1 | - | 0 | 0 | 0 | - | - | - | -
COc1ccccc1-c1ccc2c(c1)[C@H]1[C@H](CCN1C(=O)C1CCOCC1)[C@@H](CO)N2 | - | 0 | 0 | 99.8 | 106.3 | 0 | 0 | 0
CCc1csc(N2[C@H](C#N)[C@H](c3ccc(-c4ccc(F)cc4)cc3)[C@@H]2CO)n1 | - | 0 | 0 | 102 | 101 | 110 | 0 | 37
N#C[C@H]1[C@@H](c2ccc(C#Cc3cccc(F)c3)cc2)[C@H](CO)N1C(=O)C1CCCC1 | - | 0 | 0 | 100.4 | 0 | 105.4 | 0 | 103.4
CN1[C@H](C(=O)NC2CCCCC2)[C@@H](CO)[C@@H]2Cn3c(ccc(-c4cccc(F)c4)c3=O)[C@@H]21 | - | 0 | 0 | ? | 0 | 0 | 0 | 0
C[C@@H]1CN([C@@H](C)CO)S(=O)(=O)c2ccc(C#Cc3ccccc3)cc2O[C@H]1CN(C)S(=O)(=O)c1ccccc1F | 0 | ? | 0 | 124.5 | 109.0 | 0 | 40.7 | 46.6
Cc1noc(C)c1NC(=O)Nc1ccc2c(c1)C(=O)N([C@H](C)CO)C[C@H](C)[C@@H](CN(C)C(=O)Nc1ccccc1)OCCCC[C@@H](C)O2 | 0 | 0 | 0 | 0 | - | - | - | -
C[C@@H]1CCCCO[C@H](CN(C)C(=O)Nc2ccc(F)cc2)[C@H](C)CN([C@H](C)CO)C(=O)c2cc(NC(=O)CCC(F)(F)F)ccc2O1 | - | 0 | 0 | 98 | 0 | 0 | 0 | 32
Cc1noc(C)c1S(=O)(=O)Nc1ccc2c(c1)CC(=O)N([C@H](C)CO)C[C@H](C)[C@@H](CN(C)Cc1ccc(C(=O)Nc3ccccc3N)cc1)O2 | 0 | 0 | 0 | - | - | - | - | -
CN(C)c1ccc2c(c1)[C@@H]1C[C@@H](CC(=O)NCc3cc(F)ccc3F)O[C@H](CO)[C@@H]1O2 | 0 | 0 | 0 | 0 | - | - | - | -
COc1cc2c(cc1NC(=O)CCOc1ccc(C)cc1)oc1ccccc12 | 0 | - | - | - | - | - | - | -
Cc1ccc(S(=O)(=O)N(C)C[C@@H]2Oc3cc(-c4cccc(F)c4)ccc3S(=O)(=O)N([C@@H](C)CO)C[C@H]2C)cc1 | 0 | 0 | 0 | 124 | 102 | 107 | 48 | 55
C[C@H]1CN([C@@H](C)CO)S(=O)(=O)c2ccc(C#Cc3ccc(F)cc3)cc2O[C@@H]1CN(C)C(=O)c1ccccn1 | - | 0 | 0 | ? | 102 | 0 | 0 | 52
